Results from ChEMBL document CHEMBL1158074, “Cytotoxic constituents from the formosan soft coral Clavularia inflata var. luzoniana” (J Nat Prod, 2006).
Converted amounts (≈) assume the structure as drawn. The source made the active and inactive calls. No cut-off for these calls is given here.

Experiments:
P388 = assay: Cytotoxicity against mouse P388 cells; type: functional; conditions: for EC50: read-out: ED50 (the source's name)
Outline: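 P-388 mouse lymphocytic leukemia cells were provided by an academic laboratory at the University of Illinois at Chicago. Activity is expressed as an ED50.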

HT-29 = assay: Cytotoxicity against human HT 29 cells; type: functional, cell-based
Outline: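 HT-29 human colon adenocarcinoma cells were obtained from the American Type Culture Collection. The value is reported as an ED50.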

SMILES | EC50 (P388) [µg/mL] | EC50 (HT-29; read-out: ED50 (the source's name)) [µg/mL] | Activity (P388) | Activity (HT-29) | EC50 (HT-29; read-out: EC50) [µg/mL]
C=C1[C@@H]2[C@@H](OC(C)=O)OC=C([C@H](OC(C)=O)[C@@H](C=C(C)C)OC(C)=O)[C@H]2CC/C(C)=C/[C@H](OC(=O)c2ccccc2)[C@H]1O | 0.5 (≈ 0.838 µM) | 1.2 (≈ 2.01 µM) |  |  | 
CC(=O)C(O)C[C@@H]1[C@@H]([C@@H]2[C@H]3CC[C@@]23C)C1(C)C (stereo partly specified) |  |  | inactive | inactive | 
C=C1CC/C=C(\C)C/C=C2/[C@H](C(C)C)[C@@H](O)C[C@@]2(C)CC1=O | 1.5 (≈ 4.96 µM) |  |  | inactive | 
C=C1CC[C@H]2[C@@H]([C@@H]3[C@@H]1C[C@@H](O)[C@@]3(C)O)C2(C)C |  |  | inactive | inactive | 
C=C1CC[C@H]2[C@@H]([C@H]3C(C)=CC[C@@]13OO)C2(C)C |  |  | inactive | inactive | 
C=C1CC/C=C(\C)C/C=C2/[C@H](C(C)C)CC[C@@]2(C)C[C@@H]1O | 3.6 (≈ 12.5 µM) |  |  | inactive | 
CC1(C)[C@@H]2[C@@H]3[C@H](C[C@@H](O)[C@@]3(C)O)[C@@](C)(O)CC[C@@H]21 |  |  | inactive | inactive | 
C=C1CC/C=C(\C)C/C=C2/[C@H](C(C)C)CC[C@@]2(C)CC1=O | 0.6 (≈ 2.09 µM) |  |  |  | 2.8 (≈ 9.77 µM)
